Data set [1] concerns the target T1, Sphingosine 1-phosphate receptor 3 (Homo sapiens, UniProt Q99500). The data set can be described thus: Agonist activity at human S1P3 receptor expressed in CHO-K1 cells co-expressing Gq/i5 G-protein assessed as calcium mobilization by FLIPR assay relative to S1P. The format is functional, cell-based. The procedure, abridged:
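Ca2+ mobilization in CHO-K1 cells expressing hS1P3 and a chimeric Gq/i5 G-protein. Efficacy expressed as % relative to S1P; compounds not reaching >10% of control activity reported as greater than the highest concentration tested.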
For orientation: Calcium assays in cells follow changes in intracellular calcium, usually with a dye or a luminescent sensor.

In data set [2] the target is T2, Sphingosine 1-phosphate receptor 1 (Homo sapiens, UniProt P21453). The data set can be described thus: Agonist activity at human S1P1 receptor expressed in human U2OS cells co-expressing eGFP assessed as receptor internalization into cytoplasm using Hoechst dye staining relative to 1-(4-(6-benzylbenzofuran-2-yl)-3- fluorobenzyl)azetidine-3-carboxylic acid. The format is functional, cell-based.

Data set [3] in a line: Apparent permeability of the compound in pig LLC-PK1 cells. The format is ADME, cell-based, Sus scrofa. Summed up:
(§1)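 LLC-PK1 porcine proximal tubule cell monolayers; apparent permeability (Papp) of test compound through the cells measured, along with efflux ratio.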

For data set [4], the target named is T2, Sphingosine 1-phosphate receptor 1. As to the kind of experiment: Agonist activity at human S1P1 receptor expressed in human U2OS cells co-expressing eGFP assessed as receptor internalization into cytoplasm using Hoechst dye staining. The format is functional, cell-based.
The nature of data set [5]: Solubility of the compound in phosphate-buffered saline at pH 7.4. It counts as physicochemical. The procedure, abridged: (§2)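 Compound solubility measured separately in 0.010 M aqueous HCl, in PBS at pH 7.4, and in simulated intestinal fluid.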
The next data set deals with Rattus norvegicus. The data set can be described thus: Immunosuppressive activity in Lewis rat assessed as reduction in circulating peripheral lymphocyte count at 1 mg/kg, po after 24 hrs relative to control. More on the design: scale not given: the % may be the effect or the level left. It counts as functional. Summed up:
(§3)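 Female Lewis rats (N = 5/group) given a single oral dose (0.30, 1.0 or 3.0 mg/kg) in 20% Captisol or HPBCD, 1% HPMC, 1% Pluronic F68, pH 2.0 with MSA. At 24 h, blood lymphocytes were counted as percent of vehicle control and total plasma compound measured. Significance by ANOVA/Dunnett's test versus vehicle.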

A short description of data set [6]: Plasma concentration in Lewis rat at 1 mg/kg, po after 24 hrs. The format is ADME, organism-based. More on the design: dose 1 mg/kg, route oral. Summed up: as §3
Data set [7] is described as follows: Efflux ratio of permeability in pig LLC-PK1 cells. It counts as ADME, cell-based, Sus scrofa. Summed up:
as §1

In data set [8] the target is T1, Sphingosine 1-phosphate receptor 3. As to the kind of experiment: Agonist activity at human S1P3 receptor expressed in CHO-K1 cells co-expressing Gq/i5 G-protein assessed as calcium mobilization by FLIPR assay. It counts as functional, cell-based.
Data set [9] is described as follows: Solubility of the compound in 0.010 M aqueous hydrogen chloride at pH 7.4. The format is physicochemical. The note with it: in the assay text read “hydrogen chloride” for “hydrogen chloride at pH 7.4”. The procedure, abridged:
as §2

Data set [10] is described as follows: Intrinsic clearance in rat liver microsomes assessed per mg of protein after 30 mins. The format is ADME, Microsome. The conditions noted are these: read-out: CLH. The procedure, abridged: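 Test compound incubated with rat liver microsomes for 30 min. Percent turnover measured and used to estimate intrinsic clearance.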
On the technique in general: Microsomes from liver hold many membrane-bound enzymes, among them those of drug oxidation.

The nature of data set [11]: Solubility of the compound in simulated intestinal fluid at pH 7.4. It counts as physicochemical. The procedure, abridged:
as §2

The values below come from ChEMBL document CHEMBL1938299, “Quinolinone-based agonists of S1P₁: use of a N-scan SAR strategy to optimize in vitro and in vivo activity” (Bioorg Med Chem Lett, 2012).

≈ marks a conversion by molar mass, not a printed value.

T2 sequence (P21453 whole entry): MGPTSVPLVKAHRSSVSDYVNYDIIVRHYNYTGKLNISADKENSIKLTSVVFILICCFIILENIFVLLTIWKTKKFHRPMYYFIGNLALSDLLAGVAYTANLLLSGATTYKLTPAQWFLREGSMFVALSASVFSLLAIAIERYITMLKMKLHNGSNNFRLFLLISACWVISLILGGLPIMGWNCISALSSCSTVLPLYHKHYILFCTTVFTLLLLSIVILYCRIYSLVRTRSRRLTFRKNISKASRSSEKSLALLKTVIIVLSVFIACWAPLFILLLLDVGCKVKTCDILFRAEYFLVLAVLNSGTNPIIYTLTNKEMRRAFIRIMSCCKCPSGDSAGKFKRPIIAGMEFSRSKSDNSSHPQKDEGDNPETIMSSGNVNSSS
T1 sequence (Q99500 whole entry): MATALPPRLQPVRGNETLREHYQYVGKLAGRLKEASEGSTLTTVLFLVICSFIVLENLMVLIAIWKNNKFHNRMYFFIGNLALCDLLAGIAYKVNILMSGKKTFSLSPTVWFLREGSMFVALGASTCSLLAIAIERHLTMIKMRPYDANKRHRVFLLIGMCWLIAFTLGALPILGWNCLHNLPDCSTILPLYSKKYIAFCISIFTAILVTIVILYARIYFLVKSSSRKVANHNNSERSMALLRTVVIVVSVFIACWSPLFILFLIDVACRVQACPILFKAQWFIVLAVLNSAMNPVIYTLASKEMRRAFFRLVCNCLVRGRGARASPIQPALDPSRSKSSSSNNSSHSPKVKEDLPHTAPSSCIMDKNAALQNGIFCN

`CCCCCCCCc1ccc(CC[C@](N)(CO)COP(=O)(O)O)cc1`: in data set [1], the Efficacy was 35%.

With `CCCCCCCCc1ccc(CCC(N)(CO)CO)cc1`, the Efficacy in data set [2] stood at 115%.

Consider `Cn1cc(C(=O)Nc2ccc(-c3ccccc3)c(C(F)(F)F)c2)c(=O)c2ccncc21`, for which the Papp in data set [3] was determined as 3.4 ×10⁻⁶ cm/s. The values for the EC50 in [4] and in data set [8] were 29 nM and more than 2500 nM, respectively. Moreover, the solubility in [5] was 2.6 µg/mL (≈ 6.14 µM); in data set [9] it was less than 1 µg/mL; in [11], 6.1 µg/mL (≈ 14.4 µM). For the same compound, the Activity with Rattus norvegicus is -36%. Also, the concentration at 24 h in data set [6] is 140 ng/mL. In addition, in [7], the efflux ratio was 1. Besides, the Efficacy in data set [2] turned out to be 120%. In addition, the microsomal CLint in [10] is less than 14 µL/min/mg.

Regarding `Cn1cc(C(=O)Nc2cnc(-c3ccccc3)c(C(F)(F)F)c2)c(=O)c2ccccc21`, the Papp in data set [3] was 11 ×10⁻⁶ cm/s. In addition, the EC50 in [4] was 2900 nM; in data set [8], more than 2500 nM. Further, the solubility in data set [5] was less than 1 µg/mL; in data set [9], less than 1 µg/mL; in [11], 13 µg/mL (≈ 30.7 µM). The efflux ratio in data set [7] was found to be 1.9. The Efficacy in [2] came out at 170%. In addition, the microsomal CLint in [10] was less than 14 µL/min/mg.

For `Cn1cc(C(=O)Nc2ccc(-c3ccccc3)c(C(F)(F)F)c2)c(=O)c2ncccc21`, the Papp in data set [3] stood at 16 ×10⁻⁶ cm/s. Besides, the EC50 is 4100 nM in data set [4] and more than 2500 nM in [8]. In addition, the efflux ratio in [7] turned out to be 1.4. The Efficacy in data set [2] was found to be 86%. The microsomal CLint in data set [10] was less than 14 µL/min/mg.

Regarding `Cn1nc(C(=O)Nc2ccc(-c3ccccc3)c(C(F)(F)F)c2)c(=O)c2ccccc21`, in data set [3], the Papp came to 2.3 ×10⁻⁶ cm/s. Besides, the results for the EC50 in [4] and in [8] were 41 nM and more than 2500 nM, respectively. Besides, the solubility in [5] was 1.6 µg/mL (≈ 3.78 µM); in [9], less than 1 µg/mL; in data set [11], 12 µg/mL (≈ 28.3 µM). Further, the Activity in the data set on Rattus norvegicus was 6%. The concentration at 24 h in data set [6] was found to be 9.7 ng/mL. In data set [7], the efflux ratio amounted to 1.2. Besides, the Efficacy in data set [2] was 130%. Also, in [10], the microsomal CLint is less than 14 µL/min/mg.

`COc1ccncc1C(=O)NC(=O)Nc1ccc(-c2ccccc2)c(C(F)(F)F)c1`: in data set [3], the Papp was 2.3 ×10⁻⁶ cm/s. Further, the solubility in data set [5] is 6.6 µg/mL (≈ 15.9 µM); in data set [9], 17 µg/mL (≈ 40.9 µM); in data set [11] it was 16 µg/mL (≈ 38.5 µM). Further, the Activity in the data set on Rattus norvegicus is listed as -78%. Further, in [6], the concentration at 24 h was determined as 63 ng/mL. Also, the EC50 in [8] was more than 25000 nM.

For `Cn1cc(C(=O)Nc2ccc(-c3ccccn3)c(C(F)(F)F)c2)c(=O)c2cnccc21`, the Papp in data set [3] is 16 ×10⁻⁶ cm/s. Besides, the EC50 in [4] was 200 nM; in [8], more than 2500 nM. The solubility in data set [5] is less than 1 µg/mL; in data set [9] it was 120 µg/mL (≈ 283 µM); in data set [11] it was 6.7 µg/mL (≈ 15.8 µM). The Activity in the data set on Rattus norvegicus is on record as -32%. In [6], this compound registered a concentration at 24 h of 150 ng/mL. Also, the efflux ratio in data set [7] is 1. For the same compound, in data set [2], the Efficacy is 100%. In addition, in data set [10], the microsomal CLint came to 15 µL/min/mg.

As for `Cn1cc(C(=O)Nc2ccc(-c3ccccn3)c(C(F)(F)F)c2)c(=O)c2ccccc21`, the Papp in data set [3] was 11 ×10⁻⁶ cm/s. Moreover, the values for the EC50 in data set [4] and in data set [8] were 60 nM and more than 2500 nM, respectively. For the same compound, the solubility in data set [5] was less than 1 µg/mL; in [9], 12 µg/mL (≈ 28.3 µM); in data set [11], 5.2 µg/mL (≈ 12.3 µM). In addition, the Activity with Rattus norvegicus is given as 25%. In addition, the concentration at 24 h in [6] was 5.1 ng/mL. The efflux ratio in data set [7] was 0.8. Besides, the Efficacy in [2] was determined as 110%. In addition, in [10], the microsomal CLint was less than 14 µL/min/mg.

Take `Cn1cc(C(=O)Nc2ccc(-c3ccncc3)c(C(F)(F)F)c2)c(=O)c2ccccc21`: the Papp in data set [3] came out at 15 ×10⁻⁶ cm/s. Further, the EC50 was 450 nM in data set [4] and more than 2500 nM in data set [8]. The solubility in [5] was 7.9 µg/mL (≈ 18.7 µM); in data set [9], 6.4 µg/mL (≈ 15.1 µM); in data set [11] it was 12 µg/mL (≈ 28.3 µM). In addition, the efflux ratio in data set [7] was 1.5. In addition, the Efficacy in data set [2] amounted to 110%. The microsomal CLint in [10] was 44 µL/min/mg.

Take `Cn1cc(C(=O)Nc2ccc(-c3ccccc3)c(C(F)(F)F)c2)c(=O)c2cccnc21`: in data set [3], the Papp was found to be 2.2 ×10⁻⁶ cm/s. The results for the EC50 in data set [4] and in data set [8] were 190 nM and more than 2500 nM, respectively. Further, the results for the solubility in data set [5], in data set [9] and in data set [11] were less than 1 µg/mL, less than 1 µg/mL and 5.9 µg/mL (≈ 13.9 µM), respectively. Besides, the efflux ratio in [7] amounted to 1.7. Also, the Efficacy in data set [2] worked out at 100%. Moreover, the microsomal CLint in data set [10] was less than 14 µL/min/mg.

Turning to `CCCCCCCCCCCCC/C=C/[C@@H](O)[C@@H](N)COP(=O)(O)O`, the EC50 in data set [4] came out at 18 nM. Also, in data set [2], the Efficacy worked out at 91%.

For `Cn1cc(C(=O)Nc2ccc(-c3cccnc3)c(C(F)(F)F)c2)c(=O)c2ccccc21`, the Papp in data set [3] was determined as 18 ×10⁻⁶ cm/s. Also, the results for the EC50 in data set [4] and in [8] were 310 nM and more than 2500 nM, respectively. Moreover, the solubility in data set [5] was less than 1 µg/mL; in [9], 23 µg/mL (≈ 54.3 µM); in [11], 6.7 µg/mL (≈ 15.8 µM). For the same compound, the efflux ratio in data set [7] was determined as 1.6. For the same compound, the Efficacy in data set [2] amounted to 110%. Also, the microsomal CLint in [10] turned out to be 18 µL/min/mg.

Turning to `Cn1cc(C(=O)Nc2ccc(-c3ccccn3)c(C(F)(F)F)n2)c(=O)c2cnccc21`, the Papp in [3] amounted to 15 ×10⁻⁶ cm/s. The EC50 in data set [4] was 210 nM; in data set [8] it was more than 2500 nM. For the same compound, the solubility is 3 µg/mL (≈ 7.05 µM) in data set [5], more than 200 µg/mL in [9] and 5.8 µg/mL (≈ 13.6 µM) in data set [11]. Moreover, the Activity in the data set with Rattus norvegicus is recorded as -32%. The concentration at 24 h in data set [6] stood at 140 ng/mL. In data set [7], the efflux ratio was 1. In data set [2], the Efficacy amounted to 130%. In addition, the microsomal CLint in data set [10] is less than 14 µL/min/mg.

For the compound `Cn1cc(C(=O)Nc2cc(C(F)(F)F)c(-c3ccccc3)cn2)c(=O)c2ccccc21`, the Papp in data set [3] was less than 1 ×10⁻⁶ cm/s. The EC50 in [4] was 1100 nM; in data set [8], more than 2500 nM. The Efficacy in data set [2] turned out to be 59%. For the same compound, in data set [10], the microsomal CLint was less than 14 µL/min/mg.

Take `Cn1cc(C(=O)Nc2ccc(-c3ccccc3)c(C(F)(F)F)n2)c(=O)c2ccccc21`: the Papp in [3] was less than 1 ×10⁻⁶ cm/s. The EC50 is 42 nM in [4] and more than 2500 nM in data set [8]. The solubility in [5] was less than 1 µg/mL; in data set [9], less than 1 µg/mL; in data set [11], 2.3 µg/mL (≈ 5.43 µM). In the data set with Rattus norvegicus, the Activity is recorded as 7%. In data set [6], this compound came in with a concentration at 24 h of 1.3 ng/mL. Also, the Efficacy in data set [2] was 120%. In addition, the microsomal CLint in data set [10] was less than 14 µL/min/mg.

Usually Papp stands for the rate of passage across a membrane or cell layer, normalised by area and donor concentration. The term EC50 denotes the concentration at which the effect is half-maximal. Broadly, the solubility is how much of the substance goes into solution per volume. As a reminder, the efflux ratio is a quotient of directional permeabilities that is used to spot active efflux.
